Measured values from ChEMBL document CHEMBL4130517, “Discovery of a Tetrahydrobenzisoxazole Series of γ-Secretase Modulators” (ACS Med Chem Lett, 2017).
Calls of active or inactive are those of the source. No cut-off for these calls is given here.

Assays:
[1] = biological target: T1, Gamma-secretase (Homo sapiens) (UniProt Q96BI3+Q9NZ42+Q8WW43+P49768+Q92542+P49810); assay: Modulation of gamma-secretase (unknown origin) expressed in HEK293 cells harboring SCP99-Lon mutation assessed as ratio of total amyloid beta to amyloid beta 42 level after 5 hrs by sandwich immunoassay; type: cell-based
Procedure, shortened: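 HEK293 cells exposed 5 h to varied GSM concentrations. Conditioned medium assayed by MSD sandwich electrochemiluminescence immunoassay: Aβ42 with TAG-G2-11/biotin-4G8, total Aβ with TAG-W02/biotin-4G8. Ratio formed from total Aβ and Aβ42.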

[2] = biological target: Gamma-secretase; assay: Modulation of gamma-secretase (unknown origin) expressed in HEK293 cells harboring SCP99-Lon mutation assessed as reduction in Abeta42 production after 5 hrs by sandwich immunoassay; type: cell-based, Homo sapiens
Procedure, shortened: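 HEK293 cells incubated 5 h with a range of GSM concentrations. Aβ42 in conditioned medium quantified by MSD sandwich electrochemiluminescence immunoassay, using TAG-G2-11 and biotin-4G8 antibodies.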

[3] = system: P-gp; assay: Substrate activity at P-gp (unknown origin) assessed as permeability across apical to basolateral side; type: ADME; settings: human, not told; read-out: permeability
[4] = Drug uptake in brain of Sprague-Dawley rat at 30 mg/kg, po after 3 hrs by LC-MS/MS analysis; type: ADME, organism-based; settings: read-out: Drug uptake
Procedure, shortened: (§1)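 Rats given a single oral dose of 30 mg/kg. Plasma and brain collected 3 h post-dose and drug concentration measured; n = 3.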

[5] = system: P-gp; assay: Substrate activity at P-gp (unknown origin) assessed as permeability across basolateral to apical side; type: ADME; settings: human, not told; read-out: permeability
[6] = Drug uptake in plasma of Sprague-Dawley rat at 30 mg/kg, po after 3 hrs by LC-MS/MS analysis; type: ADME, organism-based; procedure, shortened: as §1
[7] = system: P-gp; assay: Substrate activity at P-gp (unknown origin) assessed as efflux ratio of permeability across basolateral to apical over apical to basolateral side; type: ADME; settings: human, not told
[8] = system: Rattus norvegicus; assay: Reduction in amyloid beta 42 level in Sprague-Dawley rat cerebrospinal fluid at 30 mg/kg, po administered as single dose after 3 hrs by sandwich immunoassay relative to control; type: functional; design: scale not given: the % may be the effect or the level left
Procedure, shortened: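 Non-transgenic rats received a single oral 30 mg/kg dose or vehicle. CSF sampled 3 h later and Aβ42 compared against vehicle-treated animals; n = 5.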

[9] = Dissociation constant, pKa of the compound; type: physicochemical
[10] = biological target: T1, Gamma-secretase (Homo sapiens); assay: Modulation of gamma-secretase (unknown origin) expressed in HEK293 cells harboring SCP99-Lon mutation assessed as reduction in amyloid beta 42 level at 10 uM by surface enhanced laser desorption/ionization mass spectrometry; type: cell-based
[11] = biological target: T1, Gamma-secretase (Homo sapiens); assay: Modulation of gamma-secretase (unknown origin) expressed in HEK293 cells harboring SCP99-Lon mutation assessed as reduction in amyloid beta 40 level at 10 uM by surface enhanced laser desorption/ionization mass spectrometry; type: cell-based
[12] = biological target: T1, Gamma-secretase (Homo sapiens); assay: Modulation of gamma-secretase (unknown origin) expressed in HEK293 cells harboring SCP99-Lon mutation assessed as increase in amyloid beta 38 level at 10 uM by surface enhanced laser desorption/ionization mass spectrometry; type: cell-based
[13] = biological target: T1, Gamma-secretase (Homo sapiens); assay: Modulation of gamma-secretase (unknown origin) expressed in HEK293 cells harboring SCP99-Lon mutation assessed as increase in amyloid beta 37 level at 10 uM by surface enhanced laser desorption/ionization mass spectrometry; type: cell-based

Compound	Ratio [1]	IC50 [2]	other results
COc1cc(-c2noc3c2CCCC3Oc2cc(F)cc(F)c2)ccc1-n1cnc(C)c1 (stereo not given)	98	200 nM	
COc1cc(-c2noc3c2CCCC3(O)c2cc(F)cc(F)c2)ccc1-n1cnc(C)c1 (stereo not given)	105	190 nM	
COc1cc(-c2noc3c2CCCC3NCc2cc(F)cc(F)c2)ccc1-n1cnc(C)c1 (stereo in doubt; 14c) [listing 1 of 2 here]		29 nM	Papp A→B [3]: 6.8 ×10⁻⁶ cm/s; concentration at 3 h [4]: 2.19 µM; Papp B→A [5]: 46.2 ×10⁻⁶ cm/s; concentration at 3 h [6]: 6.01 µM; efflux ratio [7]: 6.8
COc1cc(-c2noc3c2CCCC3Nc2ccc(F)cc2)ccc1-n1cnc(C)c1 (stereo in doubt; 14a) [listing 1 of 2 here]		39 nM	Papp A→B [3]: 37.6 ×10⁻⁶ cm/s; concentration at 3 h [4]: 14.3 µM; Activity [8]: 58%; Papp B→A [5]: 60 ×10⁻⁶ cm/s; pKa [9]: 5.33; concentration at 3 h [6]: 10.4 µM; efflux ratio [7]: 1.6
COc1cc(-c2noc3c2CCCC3NC2CCCCC2)ccc1-n1cnc(C)c1 (stereo not given)	64	310 nM	pKa [9]: 8.42
CNC1CCCc2c(-c3ccc(-n4cnc(C)c4)c(OC)c3)noc21 (stereo not given)	2	12000 nM	pKa [9]: 8.1
COc1cc(-c2noc3c2CCCC3OCc2cc(F)cc(F)c2)ccc1-n1cnc(C)c1 (stereo not given)	39	510 nM	
COc1cc(-c2noc3c2CCCC3NCc2cc(F)cc(F)c2)ccc1-n1cnc(C)c1 (stereo in doubt; 14d) [listing 1 of 2 here]	28		
COc1cc(-c2noc3c2CCCC3NCC(F)(F)F)ccc1-n1cnc(C)c1 (stereo not given)	43	460 nM	pKa [9]: 5.42
COc1cc(-c2noc3c2CCCC3NCc2cc(F)cc(F)c2)ccc1-n1cnc(C)c1 (stereo in doubt; 14d) [listing 2 of 2 here]		640 nM	
COc1cc(-c2noc3c2CCCC3(O)Cc2cc(F)cc(F)c2)ccc1-n1cnc(C)c1 (stereo not given)	102	150 nM	
COc1cc(-c2noc3c2CCCC3NCc2cc(F)cc(F)c2)ccc1-n1cnc(C)c1 (stereo in doubt; 14c) [listing 2 of 2 here]	575		Activity [10]: Active; Activity [11]: Active; Activity [12]: Active; Activity [13]: Active
COc1cc(-c2noc3c2CCCC3Nc2ccc(F)cc2)ccc1-n1cnc(C)c1 (stereo in doubt; 14b) [listing 1 of 2 here]	86		
COc1cc(-c2noc3c2CCCC3N[C@H](C)c2ccc(F)cc2)ccc1-n1cnc(C)c1 (stereo not given in full)	77	260 nM	
COc1cc(-c2noc3c2CCCC3Oc2ccc(F)cc2)ccc1-n1cnc(C)c1 (stereo not given)	68	290 nM	
COc1cc(-c2noc3c2CCCC3Nc2ccc(F)cc2)ccc1-n1cnc(C)c1 (stereo in doubt; 14a) [listing 2 of 2 here]	499		Activity [10]: Active; Activity [11]: Active; Activity [12]: Active; Activity [13]: Active
COc1cc(-c2noc3c2CCCC3N(C)Cc2ccc(F)cc2)ccc1-n1cnc(C)c1 (stereo not given)	79	250 nM	
COc1cc(-c2noc3c2CCCC3NCc2ccc(F)cc2)ccc1-n1cnc(C)c1 (stereo not given)	32	130 nM	Activity [10]: Active; Activity [11]: Active; pKa [9]: 7.08; Activity [12]: Active; Activity [13]: Active
COc1cc(-c2noc3c2CCCC3c2cc(F)cc(F)c2)ccc1-n1cnc(C)c1 (stereo not given)	178	110 nM	
COc1cc(-c2noc3c2CCCC3Nc2ccc(F)cc2)ccc1-n1cnc(C)c1 (stereo in doubt; 14b) [listing 2 of 2 here]		230 nM	
